The text below walks through data of ChEMBL document CHEMBL1138023, “Macrocyclic ketone analogues of halichondrin B” (Bioorg Med Chem Lett, 2004).

Experiment [1] relates to U-937. As to the kind of experiment: In vitro inhibitory concentration required to inhibit the growth of U937 cells was determined at 0 hr by mitotic block reversibility assay. The class given is functional. Conditions: Homo sapiens, U-937, 0 h.
Experiment [2] can be described thus: In vitro reversibility ratio in U937 cells. The class given is functional, U-937. Summed up: (§1)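 Human histiocytic lymphoma U937 cells, read by flow cytometry. Scores whether a complete mitotic block is maintained 10 h after drug washout.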
The subject of experiment [3] is U-937. Briefly: In vitro inhibitory concentration required to inhibit the growth of U937 cells was determined at 10 hr by mitotic block reversibility assay. The class given is functional. Conditions: Homo sapiens, U-937, 10 h. In short, it runs like this:
as §1

The subject of the next experiment is DLD-1. As to the kind of experiment: In vitro inhibitory concentration required to inhibit the growth of DLD-1 cells under continuous exposure conditions for 3-4 days. Conditions: Homo sapiens. The class given is functional, cell-based. Summed up: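 Human colon cancer DLD-1 cells grown under continuous drug exposure for 3–4 days. Growth inhibition measured and IC50 reported ± SEM, n = number of experiments.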

Another experiment relates to P388. As to the kind of experiment: Fold resistance calculated as the inhibition concentration ratio between retrovirally transformed murine P388/VMDRC.04 and parental P388 cells. The class given is functional. In short, it runs like this:
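Readout of P-glycoprotein (PgP) susceptibility: IC50 in the retrovirally transformed P388/VMDRC.04 line divided by IC50 in parental P388 cells, giving fold resistance.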

Molecules are shown by their SMILES.

Broadly, the IC99 is the concentration at which the effect reaches the 99% level. Lower therefore signals greater potency. A word on the IC50: it is the concentration that inhibits the measured activity by half. Lower therefore signals greater potency. As for `C=C1C[C@@H]2CC[C@@]34C[C@@H]5O[C@@H]6C(O[C@H]7CC[C@H](CC(=O)O[C@@H]8[C@@H](C)[C@@H]9O[C@@H]%10C[C@]%11(C[C@@H]%12O[C@]%13(C[C@H](C)[C@@H]%14O[C@H]([C@@H](O)C[C@@H](O)CO)C[C@@H]%14O%13)C[C@H](C)[C@@H]%12O%11)O[C@@H]%10C[C@@H]9O[C@H]8C[C@H]8O[C@@H](CC[C@@H]1O2)C[C@@H](C)C8=C)O[C@@H]7[C@@H]6O3)[C@H]5O4`, the results for the 99% effect concentration (IC99) in the experiment on U-937 [1] and in the experiment with U-937 [3] were 0.008 µM and 0.025 µM, respectively. Moreover, in experiment [2], the Reversibility ratio came to 3. The IC50 in the experiment on DLD-1 was 740 pM. In addition, in the experiment on P388, the FR is reported as 2.8.

Turning to `C=C1C[C@@H]2CC[C@@]34C[C@@H]5O[C@@H]6C(O[C@H]7CC[C@H](CC(=O)C[C@@H]8[C@@H](OC)[C@@H](CCO)O[C@H]8C[C@H]8O[C@@H](CC[C@@H]1O2)C[C@@H](C)C8=C)O[C@@H]7[C@@H]6O3)[C@H]5O4`, the concentration for an effect of 99% (IC99) in the experiment with U-937 [1] amounted to 0.003 µM; in the experiment with U-937 [3], 0.1 µM. The Reversibility ratio in experiment [2] turned out to be 33. Moreover, the IC50 with DLD-1 was 660 pM. The FR in the experiment on P388 is recorded as 8.5.

For `C=C1C[C@@H]2CC[C@@]34C[C@@H]5O[C@@H]6C(O[C@H]7CC[C@H](CC(=O)C[C@@H]8[C@@H](OC)[C@@H](C[C@H](O)CN(C)C)O[C@H]8C[C@H]8O[C@@H](CC[C@@H]1O2)C[C@@H](C)C8=C)O[C@@H]7[C@@H]6O3)[C@H]5O4`, the concentration for an effect of 99% (IC99) in the experiment with U-937 [1] worked out at 0.001 µM; in the experiment with U-937 [3], 0.01 µM. For the same compound, the Reversibility ratio in experiment [2] came to 10. The same compound yielded an IC50 in the experiment with DLD-1 of 1200 pM. The FR with P388 was 22.

As for `C=C1C[C@@H]2CC[C@@]34C[C@@H]5O[C@@H]6C(O[C@H]7CC[C@H](CC(=O)C[C@@H]8[C@@H](OC)[C@@H](C[C@H](O)CNC(=O)c9cc(OC)c(OC)c(OC)c9)O[C@H]8C[C@H]8O[C@@H](CC[C@@H]1O2)C[C@@H](C)C8=C)O[C@@H]7[C@@H]6O3)[C@H]5O4`, the results for the concentration for an effect of 99% (IC99) in the experiment with U-937 [1] and with U-937 [3] were 0.002 µM and 0.01 µM, respectively. Further, in experiment [2], the Reversibility ratio amounted to 5. Moreover, the midpoint of inhibition in the experiment with DLD-1, the IC50, lay at 720 pM. In addition, the FR in the experiment on P388 was 20.

For `C=C1C[C@@H]2CC[C@@]34C[C@@H]5O[C@@H]6C(O[C@H]7CC[C@H](CC(=O)C[C@@H]8[C@@H](OC)[C@@H](C[C@H](O)CSc9ccc(Cl)cc9)O[C@H]8C[C@H]8O[C@@H](CC[C@@H]1O2)C[C@@H](C)C8=C)O[C@@H]7[C@@H]6O3)[C@H]5O4`, the 99% effect concentration (IC99) was 0.01 µM in the experiment with U-937 [1] and 0.2 µM in the experiment on U-937 [3]. Further, the Reversibility ratio in experiment [2] is 20. The compound further gave an IC50 in the experiment with DLD-1 of 1200 pM. The FR in the experiment with P388 was 2.

As to `C=C1C[C@@H]2CC[C@@]34C[C@@H]5O[C@@H]6C(O[C@H]7CC[C@H](CC(=O)C[C@@H]8[C@@H](OC)[C@@H](C[C@H](O)CNC(=O)C(=O)c9ccccc9)O[C@H]8C[C@H]8O[C@@H](CC[C@@H]1O2)C[C@@H](C)C8=C)O[C@@H]7[C@@H]6O3)[C@H]5O4`, the results for the concentration for an effect of 99% (IC99) in the experiment with U-937 [1] and in the experiment with U-937 [3] were 0.003 µM and 0.01 µM, respectively. Further, in experiment [2], the Reversibility ratio stood at 3. Moreover, in the experiment with DLD-1, the IC50 came to 870 pM. The FR in the experiment with P388 is recorded as 3.6.

`C=C1C[C@@H]2CC[C@@]34C[C@@H]5O[C@@H]6C(O[C@H]7CC[C@H](CC(=O)C[C@@H]8[C@@H](OC)[C@@H](C[C@H](O)CS(=O)(=O)c9ccc(OC)cc9)O[C@H]8C[C@H]8O[C@@H](CC[C@@H]1O2)C[C@@H](C)C8=C)O[C@@H]7[C@@H]6O3)[C@H]5O4`: the values for the concentration for an effect of 99% (IC99) in the experiment with U-937 [1] and with U-937 [3] were 0.003 µM and 0.03 µM, respectively. Also, the Reversibility ratio in experiment [2] was determined as 10. The IC50 with DLD-1 amounted to 740 pM. Besides, in the experiment on P388, the FR is recorded as 3.4.

`C=C1C[C@@H]2CC[C@@]34C[C@@H]5O[C@@H]6C(O[C@H]7CC[C@H](CC(=O)C[C@@H]8[C@@H](OC)[C@@H](C[C@H](O)CN9CCCCC9)O[C@H]8C[C@H]8O[C@@H](CC[C@@H]1O2)C[C@@H](C)C8=C)O[C@@H]7[C@@H]6O3)[C@H]5O4`: the figures for the IC99 in the experiment on U-937 [1] and in the experiment with U-937 [3] were 0.001 µM and 0.01 µM, respectively. Further, the Reversibility ratio in experiment [2] came to 10. Also, the IC50 in the experiment on DLD-1 was found to be 470 pM. In the experiment with P388, the FR is reported as 17.

`C=C1C[C@@H]2CC[C@@]34C[C@@H]5O[C@@H]6C(O[C@H]7CC[C@H](CC(=O)C[C@@H]8[C@@H](OC)[C@@H](C[C@H](O)CNC(=O)c9ccc(Cl)cc9)O[C@H]8C[C@H]8O[C@@H](CC[C@@H]1O2)C[C@@H](C)C8=C)O[C@@H]7[C@@H]6O3)[C@H]5O4`: the IC99 in the experiment on U-937 [1] amounted to 0.003 µM; with U-937 [3] it was 0.02 µM. Also, in experiment [2], the Reversibility ratio is listed as 7. In addition, it took 690 pM to reach half-maximal inhibition in the experiment on DLD-1 (IC50). In addition, the FR in the experiment on P388 is 5.9.
